Screening data from PubChem.
Cdc25B inh – inhibitors of Cdc25B phosphatase catalytic domain, primary screen, biochemical, OMFP fluorescence; M-phase inducer phosphatase 2 (Homo sapiens), P30305; recombinant Cdc25B, OMFP fluorescence Ex485/Em525; inhibition, %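 (compounds tested at 10 µM final in the well)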; 0.1% of 65,000 active; AID 368, 2006; in the data active means inhibition above about 50%
Ecoli WT expand – growth inhibitors of wild-type E. coli, primary screen, strain BW25113, expanded library, OD600 | OD600 absorbance | growth inhibition, % at 100 µM | 0.15% of 98,000 active | AID 710, 2007;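 active means growth inhibition above about 50% at one test dose, limit read from the data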;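 further: growth measured after 20 h incubation at 37 °C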
MKP-1 inh – MKP-1 phosphatase inhibitors, primary screen, biochemical, in vitro; inhibition, %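 (compounds tested at a single concentration somewhere between 10 and 100 µM)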; AID 374, 2006; 0.15% of 65,000 active; recombinant MKP-1, OMFP hydrolysis fluorescence; Dual specificity protein phosphatase 1 (Homo sapiens), P28562;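 active means inhibition above about 50%, limit read from the data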;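 further: 0% = DMSO max control wells and 100% = wells with enzyme stopped by NaOH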
Target sequence (P28562 whole entry, looked up): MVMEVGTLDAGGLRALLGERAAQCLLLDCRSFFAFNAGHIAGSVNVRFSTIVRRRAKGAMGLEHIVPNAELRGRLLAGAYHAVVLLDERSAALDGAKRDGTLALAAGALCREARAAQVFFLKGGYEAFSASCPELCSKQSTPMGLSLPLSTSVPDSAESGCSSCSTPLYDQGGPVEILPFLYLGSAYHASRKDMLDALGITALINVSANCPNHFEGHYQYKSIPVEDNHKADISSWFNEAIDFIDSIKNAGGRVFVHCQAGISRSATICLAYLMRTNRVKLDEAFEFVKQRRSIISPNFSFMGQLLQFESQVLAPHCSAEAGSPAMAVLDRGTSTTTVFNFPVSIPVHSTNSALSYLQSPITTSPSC
HePTP inh – inhibitors of human HePTP phosphatase, primary screen, biochemical, absorbance, leukemia target | 0.64% of 110,000 active | inhibition, % at 20 µM | AID 521, 2006 | Tyrosine-protein phosphatase non-receptor type 7 (Homo sapiens), P35236 | recombinant HePTP phosphatase activity, OD absorbance; in the data active means inhibition above about 50%;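 further: plate controls were vehicle for no effect and reference inhibitor for full effect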
MMP-13 inhibitor – human MMP13 inhibitors, primary screen, biochemical, FRET peptide cleavage | inhibition, % at 4 µM | MMP-13 fTHP FRET cleavage, Mca fluorescence | 0.07% of 65,000 active | Collagenase 3 (Homo sapiens), P45452;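 active means inhibition above the mean of compound-free control plate wells plus 3 SD, cut at about 14% in these data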;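 further: 0% = DMSO wells and 100% = wells with reference MMP-13 inhibitor after basal subtraction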
tolC growth inh – growth inhibitors of E. coli tolC mutant, primary screen, strain BW25113 ΔtolC::kan, 384-well. growth inhibition, % at 10 µM (by protocol). AID 573, 2007. 2.2% of 65,000 active. OD615;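 active means growth inhibition at or above a cutoff equal to the mean over every tested compound plus 3 SD, cut at about 60% in these data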;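 further: growth measured after 20 h incubation at 37 °C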
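System: E. coli ΔtolC::kan strain BW25113; Buffer or medium: LB broth supplemented with 50 µg/mL kanamycin; Compound: 10 µM final, single dose; Incubation: bacterial growth with compound for 20 h at 37 °C; Signal: A615 absorbance measurement; Evaluation: growth inhibition in percent.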
Starred values were filed as active, the others as inactive; . = no result shown. The full list was thinned out, with hits kept by preference.

SMILES | Cdc25B inh | Ecoli WT expand | MKP-1 inh | HePTP inh | MMP-13 inhibitor | tolC growth inh
Brc1cccc(C2CC(c3ccccc3)n3nnnc3N2)c1 (centres undefined) | -11 | 14 | 14 | -1 | 3 | 63*
Cc1cc([N+](=O)[O-])ccc1-c1ccc(C(=O)Nc2ccc(O)c(-c3nc4ccccc4o3)c2)o1 | . | . | . | 1 | . | .
C=CCOc1ccc(/C=C2\SC(=Nc3ccccc3)NC2=O)cc1OC | . | . | . | 64* | . | .
Fc1ccc2[nH]c3c(N4CCN(c5ccccc5)CC4)ncnc3c2c1 | 15 | -5 | 20 | 10 | -7 | 9
COc1ccc(/C=C/C(=O)c2ccc(I)cc2)cc1 | . | . | . | -3 | . | .
N#C/C(=C\c1cccs1)Sc1nc2ccccc2s1 | -11 | -21 | 0 | 14 | -7 | 70*
CC(C)(C)C(=O)/C=C/c1ccc(-n2nncc2C(C)(C)C)cc1 | . | . | . | 10 | . | .
Cn1c(CSc2nnc(SCc3ccccc3)s2)nc2ccccc21 | 74* | -21 | 24 | 9 | -3 | 84*
COc1ccc(-c2[nH]ncc2-c2ccc3c(c2)OCCO3)c(O)c1 | 18 | 3 | -11 | 5 | -5 | 98*
Cc1ccc2[nH]c3c(c2c1)CCC3=O | -16 | 2 | 8 | 2 | -96 | -2
N#CCn1nnc(-c2ccc3c(c2)OCO3)n1 | -1 | 2 | 10 | 4 | 1 | -4
COC(=O)c1ccccc1NC(=O)c1ccc2c(c1)OCCO2 | -18 | -5 | 2 | 6 | 4 | 89*
COCCCN1C(=O)c2[nH]nc(-c3ccccc3O)c2C1c1ccc(Cl)cc1 (centres undefined) | -2 | 4 | 5 | -1 | 1 | 64*
COc1ccc(-c2c(C)n([O-])c3c([n+]2=O)CCC3)cc1 | . | . | . | 104* | . | .
O=C(COc1cccc2ccccc12)N1CCN(c2ccccc2)CC1 | -5 | -17 | 15 | -5 | . | 66*
C=CCn1cnc2c(c1=O)c1nc3ccccc3nc1n2/N=C/c1cc(OC)c(OC)c(OC)c1 | -3 | 4 | -42 | 7 | -3 | 77*
O=C(c1ccc(F)cc1)N1CCN(Cc2ccc3c(c2)OCO3)CC1 | . | . | . | 2 | . | .
O=C1N=c2ccc(Br)cc2=C1c1sc(Nc2ccc(O)cc2)nc1O | . | . | . | 93* | . | .
Cc1ccc(C(=O)NC(NC(=S)Nc2cc(C)ccc2C)C(Cl)(Cl)Cl)cc1 (centres undefined) | . | . | . | 75* | . | .
Cc1ccc(C)n1-c1ccccc1C(=O)O | . | . | . | 104* | . | .
CCCCOC(=O)Nc1cc(C(=O)OC)ccc1C(=O)OC | -4 | -1 | 9 | 6 | -18 | 67*
COC(=O)c1ccc(CSc2nc3ccccc3o2)cc1 | -7 | 7 | 19 | -1 | -1 | 65*
COc1ccc(-c2csc(N3CCN(C(=O)c4ccco4)CC3)n2)cc1 | -14 | -6 | -3 | -11 | 0 | 40
CC(C)(Cc1ccc(O)cc1)NC(=O)Cc1ccccc1 | . | . | . | -3 | . | .
c1ccc(-c2oc3ncnc(NCCN4CCOCC4)c3c2-c2ccccc2)cc1 | -14 | -6 | 27 | 8 | -36 | 65*
SMILES | Cdc25B inh | Ecoli WT expand | MKP-1 inh | HePTP inh | MMP-13 inhibitor | tolC growth inh
O=C(c1ccc(COc2ccccc2Br)o1)N1CCCCCC1 | -21 | -5 | 6 | 7 | 2 | 61*
CN=C(Nc1cccc(F)c1)SC1CC(=O)N(c2ccccc2F)C1=O (centres undefined) | . | . | . | -8 | . | .
Cc1ccc(Nc2cc(C)nn2-c2nc(C)cc(=O)[nH]2)cc1 | 14 | 77* | 33 | 0 | -7 | 100*
O=C1NC(=O)N(c2cccc(F)c2)C(=O)/C1=C/c1ccc(Oc2ccc([N+](=O)[O-])cn2)cc1 | . | . | . | 6 | . | .
CCOc1ccc2nc(SCc3ccccn3)sc2c1 | . | . | . | 79* | . | .
Cc1ccc(C2C(C(=O)c3ccco3)=C(O)C(=O)N2c2nnc(C)s2)cc1 (centres undefined) | . | 2 | . | . | . | .
CCC(c1nnnn1C1CCCCC1)N(Cc1ccco1)Cc1cc2ccc(OC)cc2[nH]c1=O (centres undefined) | -1 | -8 | 27 | 2 | -4 | 68*
Cc1c(Cl)cccc1NC(=O)C(=O)NCCCO | . | . | . | 5 | . | .
COc1ccc(C(C(O)C(=O)c2c[nH]c3ccccc23)N2CCN(c3ccc(OC)cc3)CC2)cc1 (centres undefined) | 0 | -1 | 22 | 2 | 2 | 76*
O=c1cc(-c2ccc([N+](=O)[O-])cc2)nc2cc(-c3cccc(Cl)c3)[nH]n12 | . | . | . | 78* | . | .
CCCC(=O)Nc1ccc2oc(-c3ccc(OC)c(Cl)c3)nc2c1 | . | . | . | -8 | . | .
COC(=O)C1=C(C)NC(=S)NC1c1cccs1 (centres undefined) | . | . | . | 0 | . | .
Cc1cccc(NC(=O)c2sc3nc(-c4ccccc4)cn3c2C)n1 | -27 | -18 | 26 | . | -9 | 1
COC(=O)c1[nH]c2cc(OC)ccc2c1NC(=O)CCN1CCN(c2ccccc2)CC1 | . | 3 | . | . | . | .
Cc1ccc(S(=O)(=O)Cn2nnnc2CN2CCCC3(CCCCC3)C2)cc1 | -10 | -13 | 15 | 14 | -2 | 76*
O=C(CSc1nnnn1C1CCCC1)Nc1cccc(NC(=O)c2ccco2)c1 | 3 | 3 | 7 | -2 | -6 | 24
c1cncc(-c2nc(N3CCCCCC3)c3ccccc3n2)c1 | -3 | 0 | 22 | 3 | 4 | 95*
O=C(NC1CCN(Cc2ccccc2)CC1)c1ccc(F)cc1 | . | . | . | 11 | . | .
N#Cc1nc(COc2ccc(F)cc2)oc1N1CCN(Cc2ccccc2)CC1 | -4 | -13 | -8 | 0 | 5 | 65*
COc1ccc(-c2cc(C(=O)NN3CCN(C)CC3)c3ccccc3n2)cc1OC | . | . | . | -4 | . | .
C=CCN1C(=O)/C(=C\c2ccc(-c3ccc([N+](=O)[O-])cc3Cl)o2)C(=O)NC1=S | . | . | . | 10 | . | .
C=CCN1C(=O)/C(=C\c2ccc([N+](=O)[O-])o2)C(=O)NC1=S | . | . | . | 103* | . | .
CCSc1nc(N2CCOCC2)c2c(c1C#N)CCCC2 | -17 | 5 | -24 | 5 | -1 | 21
CCCCOc1ccc(S(=O)(=O)Nc2cc(OC)ccc2OC)cc1 | 4 | -9 | 6 | 6 | 5 | 70*
O=C(NCc1ccc(Cl)cc1Cl)C(=O)NC1CCCC1 | . | . | . | 61* | . | .
COC(=O)C1=C(C)N(CC2CCCO2)C(=O)/C1=C\c1ccc(OC)c([N+](=O)[O-])c1 (centres undefined) | . | . | . | 5 | . | .
CC(=O)C(C)(C)/C(C)=N/N=C(\N)c1ccc(C)cc1 | . | . | . | -14 | . | .
O=C(CC(=O)c1ccccc1O)c1cccc(F)c1 | 3 | 12 | -2 | 12 | 1 | 89*
